Paper PMC11661184 (bioRxiv, 2024)

What was measured:
[1] = tested on: CaM (Calmodulin-agarose); assay: CaM-agarose pulldown of TRPA1 constructs; format: binding; conditions: for CaM binding at basal Ca2+ concentration: n=3 independent experiments
Outline: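 HEK293T cells were transfected with tagged TRPA1 constructs and lysed after 16-24 h in Tris pH 8.0 buffer containing 5 mM DDM and 500 µM EGTA. Free Ca²⁺ was set with CaCl₂, calculated from EGTA constants. 100 µg lysate was incubated with CaM-agarose for 1 h at 4 °C, washed, then eluted with 5 mM EGTA. Detection was by anti-FLAG or anti-MBP immunoblot, with tubulin input control. Enrichment is relative to the maximum within each replicate.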

[2] = tested on: TurboID-CaM C-lobe; assay: Proximity biotinylation in HEK293T cells; format: cell-based, human; conditions: 50 µM biotin 15 min, basal Ca2+; n=4
Outline: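 HEK293T cells co-expressed 3xFLAG-TurboID or 3xFLAG-TurboID-CaM C-lobe with 3xFLAG-hTRPA1 variants. About 48 h post-transfection, 50 uM biotin was added to the culture medium. After 15 min, cells were lysed and proteins captured on anti-FLAG resin (1 h, 4 °C), then eluted with 125 µg/ml 3xFLAG peptide. Biotinylated proteins were detected with HRP-streptavidin (1:50,000).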

[3] = tested on: hTRPA1 expressed in Xenopus laevis oocytes; format: cell-based, human
[4] = tested on: hTRPA1 expressed in Xenopus laevis oocytes; assay: Two-electrode voltage clamp, Ca2+ potentiation and desensitization; format: cell-based, human; conditions: for Slowing of desensitization versus WT hTRPA1, intracellular Ca2+ chelated: 500 µM EGTA-AM 20 min

B1: WT C. elegans TRPA1: WT C. elegans TRPA1, MBP-tagged (protein)
chain: MSKKSLGLDVRLELEGLISNDDTIRSEKDGRQASIFRVAELDARTEADNLRSIIHQSAREGNVNALQEALLKAPLAVNAQDGDFMTPLHYAARYGNYDAVKLLLSKNALPNTKNREGDTPLHIASKYIYGYSDICSIIDEDQADSARKYNTATKKIINALVSENAEIDPVNKYQLTPLHYAAMKSNFSALHALIKLKADVDAEDDNKMTPLLLACVHGSQEIIQELIKANSNVTKRDQRLNTVFHIVALRGEPEYLEMMMDHDPVEAIKALNLFNNEKKTPLRMAVEGNHPETLKKILQMEKKNSCKWMDREKELIHFAAEKGFLEVLKALVEAGGNKNELNEVKAVPLHVAAQMNQLEVVSYLIEEEKDNIDVVDEQGLTPLMMAVTHDSKKCVEYLIAKKANLTITDKDERTPVFIGAKFNALSSVEYILDHLRKKNKETERSALKSPTRNTLRIVSEDVRRTMVNMVDRDQNTPMHIVASNGYLEMMQLLQKHGASITQVNEDEETALHRAAIGGQTGAVRQLLEWDIRLLLMKDEMGNSALHLAARSGHDATTKVLLDNGADKEAKNSYQKTPLQVAVDSGKLETCQRLVAKGAQIESSSDTKTVLHTAAFYGNESIVRYFIAEGVTIDRRDEEGKTAFDIACENDHKDVARAFLETDQWKNLMIPCDVIPLDKHRNPVNMKRRTPFRTLLTKFPELASFVMDNCIEKSKEETDSTQSVAYNFEFLDDTYMMRCVSDDGTGEQLIGCKSAYDEDFKLEKDAQSYASNYDRVYKYHPLKLMADAEKLHLLNHPLSKALLKYKWNRLGRPMYYFALFMYLVFIVSLTQYVRHTKAPYNVWNEESYYDSEYFDENETCPQINTTKPDVVWKIIIQTLAVCQILVECFQLFQRKFAYLVNWENWIDCFIYSTALITVYDFSECSATSGVRQNWQWILAALCIFFGWINLLFMIRKMPRFGIFVVMFVDIVKTFFRFFPVFVLFIIAFSSSFYVILQNRPEFSTIFMSPLKTTVMMIGEFEFTGIFHGDETTHAEKMFGPAHTAVACALFFFFCIIMTILLMNLLVGLAVDDIKGVQEKAELKRLAMQVDLVLQIEASLHFFIQRTKKYATCRYATFPYGKLHKTGFAGWWSNFRRRFGLSVSTDPEIDEMYEREAEFTSEMTQKLQNQAAKLKNIQENIDVMYEKQVRLEAIIAKLATGLNINIELEEKDN
In the case of B1, the “CaM binding of TRPA1 species orthologues” value ([1]; MBP-tagged constructs, absence or presence of Ca2+, four independent experiments) is reported as “failed to bind CaM”.

B2: W1103A hTRPA1: hTRPA1 with W1103 mutated to alanine (protein)
chain: MKRSLRKMWRPGEKKEPQGVVYEDVPDDTEDFKESLKVVFEGSAYGLQNFNKQKKLKRCDDMDTFFLHYAAAEGQIELMEKITRDSSLEVLHEMDDYGNTPLHCAVEKNQIESVKFLLSRGANPNLRNFNMMAPLHIAVQGMNNEVMKVLLEHRTIDVNLEGENGNTAVIIACTTNNSEALQILLKKGAKPCKSNKWGCFPIHQAAFSGSKECMEIILRFGEEHGYSRQLHINFMNNGKATPLHLAVQNGDLEMIKMCLDNGAQIDPVEKGRCTAIHFAATQGATEIVKLMISSYSGSVDIVNTTDGCHETMLHRASLFDHHELADYLISVGADINKIDSEGRSPLILATASASWNIVNLLLSKGAQVDIKDNFGRNFLHLTVQQPYGLKNLRPEFMQMQQIKELVMDEDNDGCTPLHYACRQGGPGSVNNLLGFNVSIHSKSKDKKSPLHFAASYGRINTCQRLLQDISDTRLLNEGDLHGMTPLHLAAKNGHDKVVQLLLKKGALFLSDHNGWTALHHASMGGYTQTMKVILDTNLKCTDRLDEDGNTALHFAAREGHAKAVALLLSHNADIVLNKQQASFLHLALHNKRKEVVLTIIRSKRWDECLKIFSHNSPGNKCPITEMIEYLPECMKVLLDFCMLHSTEDKSCRDYYIEYNFKYLQCPLEFTKKTPTQDVIYEPLTALNAMVQNNRIELLNHPVCKEYLLMKWLAYGFRAHMMNLGSYCLGLIPMTILVVNIKPGMAFNSTGIINETSDHSEILDTTNSYLIKTCMILVFLSSIFGYCKEAGQIFQQKRNYFMDISNVLEWIIYTTGIIFVLPLFVEIPAHLQWQCGAIAVYFYWMNFLLYLQRFENCGIFIVMLEVILKTLLRSTVVFIFLLLAFGLSFYILLNLQDPFSSPLLSIIQTFSMMLGDINYRESFLEPYLRNELAHPVLSFAQLVSFTIFVPIVLMNLLIGLAVGDIAEVQKHASLKRIAMQVELHTSLEKKLPLWFLRKVDQKSTIVYPNKPRSGGMLFHIFCFLFCTGEIRQEIPNADKSLEMEILKQKYRLKDLTFLLEKQHELIKLIIQKMEIISETEDDDSHCSFQDRFKKEQMEQRNSRANTVLRAVKAKTHHLEP
In the case of B2, the “CaM binding at basal Ca2+ concentration” value [1] is reported as “completely ablated CaM binding”, the “TRPA1 biotinylation with TurboID-CaM C-lobe” value [2] is reported as “loss in biotinylation” and the “AITC sensitivity versus WT hTRPA1” value ([3]; Ca2+-free) is reported as “slightly reduced AITC sensitivities”. The “Gating kinetics and peak current amplitudes” value ([3]; absence of Ca2+, activation and closing at +80 mV, n=8) was “not significantly different from WT hTRPA1”, the “Faster desensitization rate with 10 mM than with 1.8 mM extracellular Ca2+” value ([4]; 250 µM AITC, 125 µM niflumic acid, n=10 or 11) was “approximately 3 fold” and the “Potentiation by extracellular Ca2+” value ([4]; 250 µM AITC, 1.8 mM Ca2+, comparable peak current amplitudes) was “rapid potentiation”. The “Slower desensitization than WT hTRPA1 with 1.8 mM Ca2+” value ([4]; 250 µM AITC, 10 mM extracellular Ca2+, 125 µM niflumic acid) was “approximately 4 fold”, the “Desensitization profile with buffered intracellular Ca2+” value ([4]; 500 µM EGTA-AM 20 min pre-incubation) was “delayed desensitization profile compared to WT hTRPA1 channels and a faster desensitization profile than W1103A hTRPA1 channels without intracellular Ca^2+ buffering” and the “Potentiation kinetics versus WT hTRPA1, buffered intracellular Ca2+” value ([4]; 500 µM EGTA-AM, n=8) was “did not exhibit a significant change to potentiation kinetics”. The “Residual activity after extracellular Ca2+ (of initial activity)” value ([4]; 5 minutes after 1.8 mM extracellular Ca2+, n=10 or 12 oocytes) was 10–20%, the “Increase in translocated charge versus WT hTRPA1” value ([4]; +80 mV) was 10 fold and the “Slowing of desensitization versus WT hTRPA1, intracellular Ca2+ chelated” value ([4]; +80 mV, 1.8 mM Ca2+, n=8) was 10.5 fold. The “Slowing of potentiation versus WT hTRPA1” value ([4]; +80 mV, 1.8 mM Ca2+) was ~ 1.8 fold, the “Slowing of desensitization versus WT hTRPA1” value ([4]; +80 mV, 1.8 mM Ca2+, n=10 or 12 oocytes) was 20 fold and the “Increase in translocated charge versus WT hTRPA1” value ([4]; −80 mV) was 20 fold. The “Slowing of desensitization versus WT hTRPA1, intracellular Ca2+ chelated” value ([4]; −80 mV, 1.8 mM Ca2+, n=8) was 10.7 fold, the “Slowing of potentiation versus WT hTRPA1” value ([4]; −80 mV, 1.8 mM Ca2+) was ~ 3 fold and the “Slowing of desensitization versus WT hTRPA1” value ([4]; −80 mV, 1.8 mM Ca2+, n=10 or 12 oocytes) was 15 fold.

B3: RK/AA (protein)
chain: MKRSLRKMWRPGEKKEPQGVVYEDVPDDTEDFKESLKVVFEGSAYGLQNFNKQKKLKRCDDMDTFFLHYAAAEGQIELMEKITRDSSLEVLHEMDDYGNTPLHCAVEKNQIESVKFLLSRGANPNLRNFNMMAPLHIAVQGMNNEVMKVLLEHRTIDVNLEGENGNTAVIIACTTNNSEALQILLKKGAKPCKSNKWGCFPIHQAAFSGSKECMEIILRFGEEHGYSRQLHINFMNNGKATPLHLAVQNGDLEMIKMCLDNGAQIDPVEKGRCTAIHFAATQGATEIVKLMISSYSGSVDIVNTTDGCHETMLHRASLFDHHELADYLISVGADINKIDSEGRSPLILATASASWNIVNLLLSKGAQVDIKDNFGRNFLHLTVQQPYGLKNLRPEFMQMQQIKELVMDEDNDGCTPLHYACRQGGPGSVNNLLGFNVSIHSKSKDKKSPLHFAASYGRINTCQRLLQDISDTRLLNEGDLHGMTPLHLAAKNGHDKVVQLLLKKGALFLSDHNGWTALHHASMGGYTQTMKVILDTNLKCTDRLDEDGNTALHFAAREGHAKAVALLLSHNADIVLNKQQASFLHLALHNKRKEVVLTIIRSKRWDECLKIFSHNSPGNKCPITEMIEYLPECMKVLLDFCMLHSTEDKSCRDYYIEYNFKYLQCPLEFTKKTPTQDVIYEPLTALNAMVQNNRIELLNHPVCKEYLLMKWLAYGFRAHMMNLGSYCLGLIPMTILVVNIKPGMAFNSTGIINETSDHSEILDTTNSYLIKTCMILVFLSSIFGYCKEAGQIFQQKRNYFMDISNVLEWIIYTTGIIFVLPLFVEIPAHLQWQCGAIAVYFYWMNFLLYLQRFENCGIFIVMLEVILKTLLRSTVVFIFLLLAFGLSFYILLNLQDPFSSPLLSIIQTFSMMLGDINYRESFLEPYLRNELAHPVLSFAQLVSFTIFVPIVLMNLLIGLAVGDIAEVQKHASLKRIAMQVELHTSLEKKLPLWFLRKVDQKSTIVYPNKPRSGGMLFHIFCFLFCTGEIRQEIPNADKSLEMEILKQKYRLKDLTFLLEKQHELIKLIIQKMEIISETEDDDSHCSFQDRFKKEQMEQRNSAWNTVLRAVAAKTHHLEP
In the case of B3, the “CaM binding at basal Ca2+ concentration” value [1] is reported as “similarly ablated CaM binding”.
